In data set [1] the test system is Escherichia coli. Description: Bactericidal activity against Escherichia coli BL2 after over night incubation. The note with it: read-out: MIC100. Type of data set: functional. An outline of the steps:
(§1)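 Overnight LB cultures (37 °C) diluted to about 5 × 10^5 CFU/mL; peptides in 10 mM sodium phosphate pH 7.5, serially diluted 10 to 0.2 μM, incubated with bacteria 4 h, then plated and grown overnight at 37 °C; MIC from two independent experiments, triplicate per concentration.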

The subject of another data set is Pseudomonas sp. Description: Bactericidal activity against Pseudomonas sp. ATCC 15915 after over night incubation. Type of data set: functional. The settings on record: read-out: MIC100. An outline of the steps:
as §1

Another data set deals with Acinetobacter baumannii. Description: Bactericidal activity against Acinetobacter baumannii ATCC 15308 after over night incubation. Type of data set: functional. The settings on record: read-out: MIC100. The procedure, abridged:
as §1

The subject of a further data set is Staphylococcus aureus. Description: Bactericidal activity against Staphylococcus aureus ATCC 502A after over night incubation. Type of data set: functional. The note with it: read-out: MIC100. An outline of the steps: as §1
Another data set relates to Micrococcus luteus. Description: Bactericidal activity against Micrococcus luteus ATCC 7468 after over night incubation. Type of data set: functional. The note with it: read-out: MIC100. The procedure, abridged: as §1
For a further data set, the system named is Enterococcus faecium. Description: Bactericidal activity against Enterococcus faecium ATCC 19434 after over night incubation. Type of data set: functional. The note with it: read-out: MIC100. The procedure, abridged:
as §1

The nature of data set [2]: Toxicity in human RBC assessed as hemolytic activity after 4 hrs. Type of data set: cell-based, Erythrocyte. The settings on record: human red blood cells (RBC). The procedure, abridged:
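Fresh human RBCs washed thrice in PBS (35 mM phosphate, 0.15 M NaCl, pH 7.4), 2 × 10^7 cells/mL, incubated with peptide 4 h at 37 °C; supernatant A570 read, 100% lysis set by 10 s sonication; HC50 from sigmoidal fit.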

In data set [3] the test system is Lipopolysaccharide (LPS). Description: Displacement of BODIPY TR cadaverine from Escherichia coli serotype 0111:B4 lipopolysaccharide by fluorescent displacement assay. The procedure, abridged:
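Bodipy TR cadaverine displacement: protein or peptide aliquots added to a stirred mix of LPS (10 μg/mL) and probe (10 μM) in 5 mM Hepes pH 7.5; fluorescence followed, effective displacement value (ED50) calculated.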

Data set [4] is described as follows: Induction of membrane damage in DOPC/DOPG large unilamellar vesicles model at <10 uM after 1 hr by leakage fluorescence assay. Type of data set: physicochemical.
Data set [5] in a line: Induction of membrane damage in DOPC/DOPG large unilamellar vesicles model after 1 hr by leakage fluorescence assay. The settings on record: read-out: ED50 (the source's name). Type of data set: physicochemical.
The subject of data set [6] is Escherichia coli. Description: Antibacterial activity against Escherichia coli assessed as concentration required to cause minimum agglutination behavior after overnight incubation. Type of data set: functional. An outline of the steps:
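E. coli grown at 37 °C to mid-exponential phase (OD600 0.6), pelleted, resuspended in Tris-HCl, 0.15 M NaCl, pH 7.5 to A600 of 10; suspension incubated with peptide at 0.1–10 μM, 25 °C overnight; agglutination scored by visual inspection, reported as minimal agglutinating concentration.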

For data set [7], the system named is Lipopolysaccharide (LPS). Description: Displacement of BODIPY TR cadaverine from Escherichia coli serotype 0111:B4 lipopolysaccharide at <10 uM by fluorescent displacement assay.

Values after ≈ are worked out from the molar mass of the structure shown. Active and inactive are the calls of the source. The calls are words filed in the database; no cut-off is given here. Where a SMILES comes first, the peptide text is derived from it. [ ]: non-standard residue; d: D form. Ahx = NCCCCCC(=O)O

On to `CC[C@H](C)[C@H](NC(=O)CNC(=O)[C@@H](NC(=O)[C@H](CCCCN)NC(=O)[C@H](CCCCN)NC(=O)[C@H](Cc1ccccc1)NC(=O)[C@H](CC(C)C)NC(=O)[C@H](CCCCN)NC(=O)[C@H](Cc1c[nH]c2ccccc12)NC(=O)[C@@H](N)CCCCN)[C@@H](C)CC)C(=O)NCC(=O)N[C@@H](C)C(=O)N[C@H](C(=O)N[C@@H](CC(C)C)C(=O)N[C@@H](CCCCN)C(=O)N[C@H](C(=O)N[C@@H](CC(C)C)C(=O)N[C@H](C(=O)N[C@H](C(=O)NCC(=O)N[C@@H](CC(C)C)C(=O)N1CCC[C@H]1C(=O)N[C@@H](C)C(=O)N[C@@H](CC(C)C)C(=O)N[C@H](C(=O)N[C@@H](CO)C(=O)O)[C@@H](C)CC)[C@@H](C)O)[C@@H](C)O)C(C)C)C(C)C`, for which the MIC turned out to be 1.1 µM (≈ 3.08 µg/mL) in the data set with Escherichia coli [1]; 0.6 µM (≈ 1.68 µg/mL) in the data set on Pseudomonas sp.; 0.88 µM (≈ 2.46 µg/mL) in the data set on Acinetobacter baumannii; 0.4 µM (≈ 1.12 µg/mL) in the data set with Staphylococcus aureus; 1.5 µM (≈ 4.19 µg/mL) with Micrococcus luteus; 1.5 µM (≈ 4.19 µg/mL) in the data set on Enterococcus faecium. For the same compound, in data set [2], the HC50 (usually the concentration giving 50% haemolysis) at 4 h worked out at 7.8 µM.
On to `CC[C@H](C)[C@H](NC(=O)[C@H](C)NC(=O)[C@H](CCCNC(=N)N)NC(=O)[C@H](CCSC)NC(=O)[C@H](C)NC(=O)[C@@H](NC(=O)[C@@H](NC(=O)[C@H](CO)NC(=O)CCCCCNC(=O)[C@H](Cc1cnc[nH]1)NC(=O)[C@H](CCC(N)=O)NC(=O)[C@@H](NC(=O)[C@H](C)NC(=O)[C@H](Cc1ccccc1)NC(=O)[C@H](Cc1c[nH]c2ccccc12)NC(=O)[C@H](CCC(N)=O)NC(=O)[C@H](C)N)[C@@H](C)CC)[C@@H](C)O)[C@@H](C)CC)C(=O)N[C@@H](CC(N)=O)C(=O)O` (H-AQWFAIQH[Ahx]STIAMRAIN-OH), for which the MIC in the data set with Escherichia coli [1], with Pseudomonas sp., in the data set on Acinetobacter baumannii, in the data set with Staphylococcus aureus, in the data set with Micrococcus luteus and in the data set on Enterococcus faecium was greater than 10 µM each time. Also, the HC50 at 4 h in data set [2] worked out at 15.2 µM. This compound also registered an ED50 in the data set on Lipopolysaccharide (LPS) [3] of 5130 nM. Also, the Activity result in data set [4] is reported as “Not Active”.
Turning to `CC[C@H](C)[C@H](NC(=O)[C@H](C)NC(=O)[C@H](Cc1ccccc1)NC(=O)[C@H](Cc1c[nH]c2ccccc12)NC(=O)[C@H](CCC(N)=O)NC(=O)[C@H](C)N)C(=O)N[C@@H](CCC(N)=O)C(=O)N[C@@H](Cc1cnc[nH]1)C(=O)NCCCCCC(=O)N[C@@H](CO)C(=O)N[C@H](C(=O)N[C@H](C(=O)N[C@@H](C)C(=O)N[C@@H](CCSC)C(=O)N[C@@H](CCCNC(=N)N)C(=O)N[C@@H](C)C(=O)N[C@H](C(=O)N[C@@H](CC(N)=O)C(=O)N[C@@H](CC(N)=O)C(=O)N[C@@H](Cc1ccc(O)cc1)C(=O)N[C@@H](CCCNC(=N)N)C(=O)N[C@@H](Cc1c[nH]c2ccccc12)C(=O)N[C@@H](CCCNC(=N)N)C(=O)O)[C@@H](C)CC)[C@@H](C)CC)[C@@H](C)O` (H-AQWFAIQH[Ahx]STIAMRAINNYRWR-OH), the MIC with Escherichia coli [1] was 1.5 µM (≈ 4.27 µg/mL); in the data set with Pseudomonas sp., 3.5 µM (≈ 9.97 µg/mL); in the data set on Acinetobacter baumannii, 7 µM (≈ 19.9 µg/mL); in the data set with Staphylococcus aureus it was 1.1 µM (≈ 3.13 µg/mL); in the data set on Micrococcus luteus, greater than 10 µM; with Enterococcus faecium, greater than 10 µM. In addition, in data set [2], the HC50 at 4 h was 14.4 µM. For the same compound, the EC50 in data set [5] was found to be 1630 nM. Further, the ED50 with Lipopolysaccharide (LPS) [3] is 1950 nM.
Turning to `CC[C@H](C)[C@H](NC(=O)[C@H](C)NC(=O)[C@H](CCCNC(=N)N)NC(=O)[C@H](CCSC)NC(=O)[C@H](C)NC(=O)[C@@H](NC(=O)[C@@H](NC(=O)[C@H](CO)NC(=O)CCCCCNC(=O)[C@H](CO)NC(=O)[C@@H](NC(=O)[C@H](Cc1cnc[nH]1)NC(=O)[C@H](CCC(N)=O)NC(=O)[C@@H](NC(=O)[C@H](C)NC(=O)[C@H](Cc1ccccc1)NC(=O)[C@H](Cc1c[nH]c2ccccc12)NC(=O)[C@H](CCC(N)=O)NC(=O)[C@H](C)NC(=O)[C@H](CCCNC(=N)N)NC(=O)[C@@H](N)[C@@H](C)O)[C@@H](C)CC)[C@@H](C)CC)[C@@H](C)O)[C@@H](C)CC)C(=O)N[C@@H](CC(N)=O)C(=O)N[C@@H](CC(N)=O)C(=O)N[C@@H](Cc1ccc(O)cc1)C(=O)N[C@@H](CCCNC(=N)N)C(=O)N[C@@H](Cc1c[nH]c2ccccc12)C(=O)N[C@@H](CCCNC(=N)N)C(=O)O` (H-TRAQWFAIQHIS[Ahx]STIAMRAINNYRWR-OH), the MIC in the data set on Escherichia coli [1] amounted to 0.6 µM (≈ 1.98 µg/mL); in the data set with Pseudomonas sp., 1.5 µM (≈ 4.96 µg/mL); with Acinetobacter baumannii it was 0.88 µM (≈ 2.91 µg/mL); in the data set on Staphylococcus aureus it was 0.87 µM (≈ 2.88 µg/mL); in the data set on Micrococcus luteus, 1.5 µM (≈ 4.96 µg/mL); in the data set with Enterococcus faecium it was 1.5 µM (≈ 4.96 µg/mL). The HC50 at 4 h in data set [2] amounted to 7.3 µM. Also, the EC50 in data set [5] stood at 820 nM. Also, in the data set with Escherichia coli [6], the Activity was less than 1 µM. In the data set with Lipopolysaccharide (LPS) [3], the ED50 is 1600 nM.
Consider H-AQWFAIQHISLNPPRSTIAMRAINNYRWR-OH, for which the MIC in the data set with Escherichia coli [1] was determined as 1.5 µM; with Pseudomonas sp., 3.5 µM; with Acinetobacter baumannii it was 1.5 µM; in the data set with Staphylococcus aureus, 0.7 µM; in the data set on Micrococcus luteus, 3.5 µM; in the data set with Enterococcus faecium it was 1.5 µM. Further, in [2], the concentration for 50% haemolysis (HC50) at 4 h was determined as 10.3 µM. In addition, the EC50 in data set [5] was found to be 740 nM. For the same compound, the Activity in the data set with Escherichia coli [6] was less than 1 µM. In addition, in the data set on Lipopolysaccharide (LPS) [3], the ED50 was determined as 2430 nM.
Consider “H-AQWFAIQHISLNPPRSTIAMRAINNYRWRSKNQNTFLR-OH”, for which the MIC was determined as 0.45 µM in the data set with Escherichia coli [1]; 1.5 µM in the data set on Pseudomonas sp.; 0.88 µM in the data set on Acinetobacter baumannii; 0.7 µM in the data set on Staphylococcus aureus; 1.5 µM with Micrococcus luteus; 1.5 µM in the data set with Enterococcus faecium. Besides, the HC50 at 4 h in data set [2] came to 10.5 µM. For the same compound, the EC50 in data set [5] is 400 nM. The Activity in the data set on Escherichia coli [6] is less than 1 µM. For the same compound, the ED50 with Lipopolysaccharide (LPS) [3] was 1580 nM.
For H-ISLNPPRSTIAMRAINNYRWRSKNQNTFLR-OH, the MIC amounted to 1.5 µM in the data set on Escherichia coli [1]; 1.5 µM in the data set on Pseudomonas sp.; 3.5 µM in the data set with Acinetobacter baumannii; 1.5 µM in the data set on Staphylococcus aureus; 3.5 µM in the data set with Micrococcus luteus; 3.5 µM in the data set with Enterococcus faecium. The HC50 at 4 h in data set [2] amounted to 10.5 µM. For the same compound, the EC50 in [5] is 760 nM. This compound also displayed an ED50 with Lipopolysaccharide (LPS) [3] of 6130 nM.
Turning to H-RPPQFTRAQWFAIQHISLN-OH, the MIC in the data set on Escherichia coli [1], in the data set with Pseudomonas sp., in the data set on Acinetobacter baumannii, with Staphylococcus aureus, in the data set with Micrococcus luteus and in the data set on Enterococcus faecium was greater than 10 µM in each case. In addition, the HC50 at 4 h in [2] was determined as 11.2 µM. The Activity result in [4] is “Not Active”. Further, in the data set on Lipopolysaccharide (LPS) [7], the outcome was inactive.
For the compound H-TIAMRAINNYRWRSKNQNTFLR-OH, the MIC came out at 7 µM with Escherichia coli [1]; 7 µM in the data set on Pseudomonas sp.; 1.1 µM in the data set with Acinetobacter baumannii; 1.5 µM with Staphylococcus aureus; 7 µM with Micrococcus luteus; 7 µM in the data set with Enterococcus faecium. Further, the HC50 at 4 h in data set [2] came out at 18.7 µM. Also, the EC50 in data set [5] stood at 1250 nM. In the data set on Lipopolysaccharide (LPS) [3], this compound gave an ED50 of 1520 nM.

The values are drawn from ChEMBL document CHEMBL1800033, “Refining the eosinophil cationic protein antibacterial pharmacophore by rational structure minimization” (J Med Chem, 2011).
